Source: ChEMBL document CHEMBL5335788, “Synthesis and evaluation of aromatic BDSF bioisosteres on biofilm formation and colistin sensitivity in pathogenic bacteria” (Eur J Med Chem, 2023)
Calls of active or inactive are those of the source. No cut-off for these calls is given here.

Assays:
Pseudomonas aeruginosa [1] = assay: Inhibition of biofilm formation in Pseudomonas aeruginosa PAO1 at 0.05 mM incubated for 24 hrs by crystal violet method; format: functional, organism-based
Summary of the method: (§1)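 Crystal violet assay in LB: log-phase bacteria at final 1×10^5 cfu/mL with sulfonamide at final 0.05 mM, 24 h at 37 °C. Biomass read at OD620, then wells washed, biofilm heat-fixed 65 °C 15 min, stained 0.1% crystal violet 15 min, dye eluted in 30% acetic acid, OD550 read. Neat DMSO control taken as 100%. Duplicates, at least two independent experiments; one-way ANOVA.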

Burkholderia multivorans [2] = assay: Potentiation of colistin-induced antibacterial activity against Burkholderia multivorans B10 assessed as colistin MIC at 50 uM incubated for 20 hrs by susceptibility testing (Rvb > 128 ug/ml); format: functional
Summary of the method: (§2)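 Colistin MIC by broth microdilution in cation-adjusted Mueller-Hinton broth, log-phase cells at final 5×10^5 cfu/mL. Two-fold colistin dilutions in duplicate with sulfonamide at final 0.05 mM (from 10 mM DMSO stock); 20 h at 37 °C. OD550 read. MIC taken as the lowest colistin level reducing growth ≥80% versus growth control. At least two replicates.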

Escherichia coli [3] = assay: Inhibition of biofilm formation in Escherichia coli ATCC 9637 at 0.05 mM incubated for 24 hrs by crystal violet method relative to control; format: functional; details: ATCC 9637, 24 h; summary of the method: as §1
Pseudomonas aeruginosa [4] = assay: Antimicrobial activity against Pseudomonas aeruginosa PAO1 assessed as microbial growth inhibition at 50 uM incubated for 20 hrs by broth microdilution method; format: functional, organism-based
Summary of the method: (§3)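 Overnight cultures in cation-adjusted Mueller-Hinton broth, subcultured 1:100; log-phase cells at final 1×10^5 cfu/mL exposed to sulfonamide at final 0.05 mM (from 10 mM DMSO stock) for 20 h at 37 °C. OD550 read after shaking. Growth expressed as percent of 0.5% DMSO control wells. Screened at least twice.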

Pseudomonas aeruginosa [5] = assay: Potentiation of colistin-induced antibacterial activity against Pseudomonas aeruginosa assessed as colistin MIC at 50 uM incubated for 20 hrs by susceptibility testing (reference value: 1 to 2 ug/ml); format: functional; summary of the method: as §2
Acinetobacter baumannii [6] = assay: Inhibition of biofilm formation in Acinetobacter baumannii ATCC 15308 at 0.05 mM incubated for 24 hrs by crystal violet method relative to control; format: functional; details: ATCC 15308, 24 h; summary of the method: as §1
Escherichia coli [7] = assay: Potentiation of colistin-induced antibacterial activity against Escherichia coli ATCC 9637 assessed as colistin MIC at 50 uM incubated for 20 hrs by susceptibility testing (reference value: 0.125 to 0.25 ug/ml); format: functional; summary of the method: as §2
Acinetobacter baumannii [8] = assay: Potentiation of colistin-induced antibacterial activity against Acinetobacter baumannii ATCC 15308 assessed as colistin MIC at 50 uM incubated for 20 hrs by susceptibility testing (reference value: 0.25 to 0.5 ug/ml); format: functional; summary of the method: as §2
[9] = test system: Stenotrophomonas maltophilia; assay: Inhibition of biofilm formation in Stenotrophomonas maltophilia K279a clinical isolate of rpf-1 subpopulation at 0.05 mM incubated for 24 hrs by crystal violet method; format: functional, organism-based; summary of the method: as §1
Burkholderia cepacia [10] = assay: Potentiation of colistin-induced antibacterial activity against Burkholderia cepacia R6193 assessed as colistin MIC at 50 uM incubated for 20 hrs by susceptibility testing (Rvb > 256 ug/ml); format: functional; summary of the method: as §2
Acinetobacter baumannii [11] = assay: Antimicrobial activity against Acinetobacter baumannii ATCC 15308 assessed as microbial growth inhibition at 50 uM incubated for 20 hrs by broth microdilution method; format: functional, organism-based; summary of the method: as §3
[12] = test system: Stenotrophomonas maltophilia; assay: Potentiation of colistin-induced antibacterial activity against Stenotrophomonas maltophilia K279a assessed as colistin MIC at 50 uM incubated for 20 hrs by susceptibility testing (reference value: 2 to 8 ug/ml); format: functional; summary of the method: as §2
Burkholderia multivorans [13] = assay: Inhibition of biofilm formation in Burkholderia multivorans B10 at 0.05 mM incubated for 24 hrs by crystal violet method relative to control; format: functional; details: B10, 24 h; summary of the method: as §1
Burkholderia cenocepacia = assay: Potentiation of colistin-induced antibacterial activity against Burkholderia cenocepacia 289 assessed as colistin MIC at 50 uM incubated for 20 hrs by susceptibility testing (Rvb > 256 ug/ml); format: functional; summary of the method: as §2
Escherichia coli [14] = assay: Antimicrobial activity against Escherichia coli ATCC 9637 assessed as microbial growth inhibition at 50 uM incubated for 20 hrs by broth microdilution method; format: functional, organism-based; summary of the method: as §3
Burkholderia cepacia [15] = assay: Inhibition of biofilm formation in Burkholderia cepacia R6193 clinical isolate at 0.05 mM incubated for 24 hrs by crystal violet method; format: functional, organism-based; summary of the method: as §1
[16] = test system: Stenotrophomonas maltophilia; assay: Antimicrobial activity against Stenotrophomonas maltophilia K279a assessed as microbial growth inhibition at 50 uM incubated for 20 hrs by broth microdilution method; format: functional, organism-based; summary of the method: as §3
[17] = Toxicity in Galleria mellonella larva assessed as larval survival at 50 uM

Row | Structure (SMILES) | MIC (Burkholderia multivorans [2]) [mg/L] | MIC (Pseudomonas aeruginosa [5]) [mg/L] | MIC (Escherichia coli [7]) [mg/L] | MIC (Acinetobacter baumannii [8]) [mg/L] | MIC (Burkholderia cepacia [10]) [mg/L] | MIC [12] [mg/L] | MIC (Burkholderia cenocepacia) [mg/L] | inhibition (Pseudomonas aeruginosa [1]) | inhibition at 50 µM (Escherichia coli [3]) [%] | growth inhibition (GI) (Pseudomonas aeruginosa [4]) | inhibition at 50 µM (Acinetobacter baumannii [6]) [%] | inhibition [9] | growth inhibition (GI) (Acinetobacter baumannii [11]) | inhibition at 50 µM (Burkholderia multivorans [13]) [%] | growth inhibition (GI) (Escherichia coli [14]) | inhibition (Burkholderia cepacia [15]) | growth inhibition (GI) [16] | Activity [17]
1 | CCCCCCCCCc1ccccc1C(=O)NS(=O)(=O)c1ccc(Cl)cc1 | > 128 | 4 | 1 | 1 | > 256 | 2 | > 256 | inactive | 59 | inactive | – | inactive | inactive | 47 | inactive | – | – | –
2 | CCCCCCCCC/C=C\C(=O)O | > 128 | 1 | 0.063 | 0.125 | > 256 | 0.5 | > 256 | inactive | – | inactive | 38 | inactive | inactive | – | inactive | – | – | –
3 | CCCCCCCCCc1ccccc1C(=O)NS(=O)(=O)c1ccc(OC)cc1 | > 128 | 1 | 0.25 | 0.25 | > 256 | 1 | > 256 | inactive | – | inactive | 41 | inactive | inactive | – | inactive | – | – | –
4 | CCCCCCCCCc1ccccc1C(=O)NS(=O)(=O)c1ccc([N+](=O)[O-])cc1 | > 128 | 2 | 0.5 | 0.5 | > 256 | 1 | > 256 | inactive | – | inactive | 50 | inactive | inactive | – | inactive | – | – | –
5 | CCCCCCCCCc1ccccc1C(=O)NS(=O)(=O)c1ccc(Br)cc1 | > 128 | 8 | > 1 | 2 | > 256 | 2 | > 256 | inactive | > 59 | inactive | 8 | inactive | inactive | 31 | inactive | inactive | – | –
6 | CCCCCCCCCc1ccccc1C(=O)NS(=O)(=O)c1ccccc1F | > 128 | 1 | 0.25 | 0.25 | > 256 | 1 | > 256 | inactive | – | inactive | 27 | inactive | inactive | – | inactive | – | – | –
7 | CCCCCCCCCc1ccccc1C(=O)NS(=O)(=O)c1ccccc1 | > 128 | 1 | 0.25 | 0.25 | > 256 | 0.5 | > 256 | inactive | – | inactive | – | inactive | inactive | – | inactive | – | – | –
8 | CCCCCCCCCc1ccccc1C(=O)NS(=O)(=O)c1cccc(F)c1 | > 128 | 1 | 0.25 | 0.25 | > 256 | 0.5 | > 256 | inactive | – | inactive | 27 | inactive | inactive | – | inactive | – | – | –

More lines, main results first:

Row | MIC (Burkholderia multivorans [2]) [mg/L] | MIC (Pseudomonas aeruginosa [5]) [mg/L] | MIC (Escherichia coli [7]) [mg/L] | MIC (Acinetobacter baumannii [8]) [mg/L] | MIC (Burkholderia cepacia [10]) [mg/L] | MIC [12] [mg/L] | MIC (Burkholderia cenocepacia) [mg/L] | Structure (SMILES) | inhibition (Pseudomonas aeruginosa [1]) | inhibition at 50 µM (Escherichia coli [3]) [%] | growth inhibition (GI) (Pseudomonas aeruginosa [4]) | inhibition at 50 µM (Acinetobacter baumannii [6]) [%] | inhibition [9] | growth inhibition (GI) (Acinetobacter baumannii [11]) | inhibition at 50 µM (Burkholderia multivorans [13]) [%] | growth inhibition (GI) (Escherichia coli [14]) | inhibition (Burkholderia cepacia [15]) | growth inhibition (GI) [16] | Activity [17]
9 | > 128 | 1 | 0.5 | 0.25 | > 256 | 0.5 | > 256 | CCCCCCCCCc1ccccc1C(=O)NS(=O)(=O)c1ccc(F)cc1 | inactive | 22 | inactive | 25 | inactive | inactive | 27 | inactive | – | – | –
10 | > 128 | 4 | > 1 | 1 | > 256 | 4 | > 256 | CCCCCCCCCc1ccccc1C(=O)NS(=O)(=O)c1cccc(Br)c1 | inactive | 63 | inactive | 1.5 | inactive | inactive | 41 | inactive | inactive | Active | Non-Toxic
11 | > 128 | 1 | 0.5 | 0.5 | > 256 | 0.5 | > 256 | CCCCCCCCCc1ccccc1C(=O)NS(=O)(=O)c1ccccc1Br | inactive | 43 | inactive | 30 | inactive | inactive | 38 | inactive | – | – | –
12 | > 128 | 1 | 0.5 | 0.5 | > 256 | 4 | > 256 | CCCCCCCCCc1ccccc1C(=O)NS(=O)(=O)c1ccc(C(C)(C)C)cc1 | inactive | – | inactive | – | inactive | inactive | > 35 | inactive | – | – | –
13 | > 128 | 1 | 0.125 | 0.125 | > 256 | 0.5 | > 256 | CCCCCCCCCc1ccccc1C(=O)NS(C)(=O)=O | inactive | – | inactive | – | inactive | inactive | – | inactive | – | – | Non-Toxic
14 | > 128 | 1 | 0.25 | 0.25 | > 256 | 0.5 | > 256 | CCCCCCCCCc1ccccc1C(=O)NS(=O)(=O)CCC(F)(F)F | inactive | – | inactive | – | inactive | inactive | – | inactive | – | – | –
15 | > 128 | 1 | 0.125 | 0.125 | > 256 | 1 | > 256 | CCCCCCCCCc1ccccc1C(=O)NS(=O)(=O)C1CC1 | inactive | – | inactive | – | inactive | inactive | – | inactive | – | – | –
